Experimental data as given in ChEMBL document CHEMBL4130635, “2,4-Diaminoquinazolines as Dual Toll-like Receptor (TLR) 7/8 Modulators for the Treatment of Hepatitis B Virus” (J Med Chem, 2018).
Activity calls are given as the source filed them. The rule behind the calls is not given here.

How the values were obtained:
Liver [1] = test: Proinflammatory activity in C57BL/6J mouse liver assessed as TNFalpha levels at 3 mg/kg, po by multiplex assay (reference value: 15 pg/g); format: functional
Plasma [2] = test: Proinflammatory activity in C57BL/6J mouse plasma assessed as IL-1beta levels at 0.3 mg/kg, po by multiplex assay (reference value: 60 pg/ml); format: functional
Liver [3] = test: Proinflammatory activity in C57BL/6J mouse liver assessed as TNFalpha levels at 10 mg/kg, po by multiplex assay (reference value: 15 pg/g); format: functional
Cynomolgus monkey [4] = test: Activation of monocytes in cynomolgus monkey plasma assessed as upregulation of MCP1 levels at 3 mg/kg, po after 24 hrs by Luminex assay (reference value: 385 pg/ml); format: functional, Macaca fascicularis
Liver [5] = test: Proinflammatory activity in C57BL/6J mouse liver assessed as IL-1beta levels at 3 mg/kg, po by multiplex assay; format: functional
[6] = test system: Toll-like receptor 7/8 (Homo sapiens); test: Agonist activity at TLR7/8 in human PBMCs assessed as decrease in intracellular HBV RNA levels in human hepatocytes infected with HBV genotype C for 12 days followed by exposure to conditioned supernatant from up to 5 uM compound treated PBMCs measured after 42 days
[7] = Tmax in Sprague-Dawley rat plasma at 10 mg/kg, po; format: ADME, organism-based
Plasma [8] = test: Induction of IFNalpha levels in C57BL/6J mouse plasma at 3 mg/kg, po by ELISA; format: functional
Cynomolgus monkey [9] = test: Anti-inflammatory activity in cynomolgus monkey plasma assessed as IL-10 levels at 1 mg/kg, po after 24 hrs by Luminex assay (reference value: 195 pg/ml); format: functional, Macaca fascicularis
Cynomolgus monkey [10] = test: Activation of monocytes in cynomolgus monkey plasma assessed as upregulation of MIP1 levels at 1 mg/kg, po after 24 hrs by Luminex assay (reference value: 37 pg/ml); format: functional, Macaca fascicularis
Cynomolgus monkey [11] = test: Effect on cytokine profile in cynomolgus monkey plasma assessed as IP10 levels at 3 mg/kg, po after 24 hrs by Luminex assay (reference value: 18.5 pg/ml); format: functional, Macaca fascicularis
Outline: (§1)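 Healthy cynomolgus monkeys given single oral doses of 1, 3, 9 and 30 mg/kg, with a 2-week wash-out planned between doses. Systemic cytokine levels in plasma were sampled at 0.5, 1, 2, 4, 9 and 24 h postdose.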

Plasma [12] = test: Proinflammatory activity in C57BL/6J mouse plasma assessed as IL-6 levels at 3 mg/kg, po by multiplex assay (reference value: 505 pg/ml); format: functional
Cynomolgus monkey [13] = test: Effect on cytokine profile in cynomolgus monkey plasma assessed as IL-15 levels at 3 mg/kg, po after 24 hrs by Luminex assay (reference value: 20 pg/ml); format: functional, Macaca fascicularis; outline: as §1
[14] = AUC (0 to last) in cynomolgus monkey plasma at 9 mg/kg, po by LC-MS analysis; format: ADME, organism-based, Macaca fascicularis; parameters: dose 9 mg/kg, route oral, time 0 - last
Outline: (§2)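 Healthy cynomolgus monkeys received single oral doses of 1, 3, 9 and 30 mg/kg, with a 2-week wash-out between doses. Systemic compound concentrations were measured by LC–MS at 0.25, 0.5, 1, 2, 4, 8 and 24 h postdose.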

[15] = target: TLR7 and TLR8 (Homo sapiens) (UniProt Q9NYK1+Q9NR97); test: Agonist activity at TLR7/8 in human PBMCs co-cultured with primary human hepatocytes infected with HBV genotype C for 12 days assessed as increase in IFNalpha2 levels up to 5 uM measured after 42 days
Cynomolgus monkey [16] = test: Toxicity in cynomolgus monkey assessed as change in body weight up to 30 mg/kg, po; format: organism-based, Macaca fascicularis; settings: in vivo
Plasma [17] = test: Proinflammatory activity in C57BL/6J mouse plasma assessed as CXCL-1 levels at 30 mg/kg, po by multiplex assay (reference value: 230 pg/ml); format: functional
[18] = target: T1, Toll-like receptor 8 (Homo sapiens) (UniProt Q9NR97); test: Agonist activity at human TLR8 expressed in HEK293 cells assessed as induction of receptor activation incubated for 6 hrs by NF-kappaB-luciferase reporter gene assay; format: cell-based
T1 sequence (whole entry): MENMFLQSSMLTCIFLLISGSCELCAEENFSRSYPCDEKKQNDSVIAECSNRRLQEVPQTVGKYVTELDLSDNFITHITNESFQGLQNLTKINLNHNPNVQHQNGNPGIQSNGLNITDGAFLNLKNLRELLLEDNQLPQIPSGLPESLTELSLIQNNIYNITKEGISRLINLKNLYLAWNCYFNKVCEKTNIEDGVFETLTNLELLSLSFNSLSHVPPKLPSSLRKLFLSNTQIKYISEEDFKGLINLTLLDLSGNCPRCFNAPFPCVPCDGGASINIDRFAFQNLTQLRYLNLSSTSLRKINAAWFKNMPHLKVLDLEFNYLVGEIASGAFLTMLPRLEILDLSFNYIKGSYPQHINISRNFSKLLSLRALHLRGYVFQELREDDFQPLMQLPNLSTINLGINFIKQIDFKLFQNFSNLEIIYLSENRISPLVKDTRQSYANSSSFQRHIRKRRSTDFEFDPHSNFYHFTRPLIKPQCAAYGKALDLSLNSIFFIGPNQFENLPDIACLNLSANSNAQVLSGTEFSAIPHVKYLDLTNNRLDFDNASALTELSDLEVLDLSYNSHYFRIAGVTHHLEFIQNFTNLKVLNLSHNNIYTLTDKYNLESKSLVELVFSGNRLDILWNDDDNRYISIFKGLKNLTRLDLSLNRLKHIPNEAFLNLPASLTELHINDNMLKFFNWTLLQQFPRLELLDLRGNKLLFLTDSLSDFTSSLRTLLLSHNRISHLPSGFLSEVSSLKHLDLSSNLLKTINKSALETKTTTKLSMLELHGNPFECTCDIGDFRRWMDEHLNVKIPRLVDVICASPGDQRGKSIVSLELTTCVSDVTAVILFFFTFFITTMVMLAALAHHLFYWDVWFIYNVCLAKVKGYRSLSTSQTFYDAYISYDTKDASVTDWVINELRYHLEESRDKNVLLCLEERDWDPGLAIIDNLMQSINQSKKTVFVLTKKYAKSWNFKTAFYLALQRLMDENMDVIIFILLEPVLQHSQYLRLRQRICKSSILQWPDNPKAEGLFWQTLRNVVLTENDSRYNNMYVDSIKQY

[19] = AUC (0 to last) in cynomolgus monkey plasma at 1 mg/kg, po by LC-MS analysis; format: ADME, organism-based, Macaca fascicularis; parameters: dose 1 mg/kg, time 0 - last, route oral; outline: as §2
Liver [20] = test: Proinflammatory activity in C57BL/6J mouse liver assessed as IL-1beta levels at 0.3 mg/kg, po by multiplex assay; format: functional
[21] = AUC (0 to last) in C57BL/6J mouse liver at 0.3 mg/kg, po by LC-MS analysis; format: ADME, organism-based; settings: in vivo
Outline: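 Healthy C57BL/6 mice were dosed once by mouth at 0.3, 1, 3, 10 or 30 mg/kg in 20% HP-β-CD, in groups of 15 per dose. Three mice per group were sacrificed at 0.5, 1, 2, 4 or 7 h, and plasma and liver compound levels were measured by LC–MS. Values were rounded to whole numbers.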

[22] = Solubility of the compound in FaSSIF; format: physicochemical

CCC[C@@H](CCO)Nc1nc(N)nc2c(F)cccc12
Activity (Liver [1]): 2865 pg/g
Activity (Plasma [2]): 50 pg/mL
Activity (Liver [3]): 8330 pg/g
Activity (Cynomolgus monkey [4]): 7720 pg/mL
Activity (Liver [5]): 22925 pg/g
Activity [6]: Active
Tmax [7]: 30 min
Activity (Plasma [8]): 695 pg/mL
Activity (Cynomolgus monkey [9]): 1275 pg/mL
Activity (Cynomolgus monkey [10]): 44 pg/mL
Activity (Cynomolgus monkey [11]): 1490 pg/mL
Activity (Plasma [12]): 4970 pg/mL
Activity (Cynomolgus monkey [13]): 60 pg/mL
AUC(0-t) [14]: 4050 ng·h/mL
Activity [15]: Active
Activity (Cynomolgus monkey [16]): Non-Toxic
Activity (Plasma [17]): >10000 pg/mL
MEC [18]: 0.16 µM
AUC(0-t) [19]: 75 ng·h/mL
Activity (Liver [20]): 9765 pg/g
AUClast [21]: 25 ng·h/g
solubility [22]: > 4000 µg/mL
